Laboratory results as given in ChEMBL document CHEMBL4000187, “Design and synthesis of emodin derivatives as novel inhibitors of ATP-citrate lyase” (Eur J Med Chem, 2017).
The source made the active and inactive calls. The calls are words filed in the database; no cut-off is given here.

Legend:
ATP-citrate synthase = biological target: T1, ATP-citrate synthase (Homo sapiens, UniProt P53396); assay: Inhibition of ATP citrate lyase (unknown origin) using sodium citrate as substrate after 60 mins by ADP-Glo luminescence assay
T1 sequence (P53396 whole entry): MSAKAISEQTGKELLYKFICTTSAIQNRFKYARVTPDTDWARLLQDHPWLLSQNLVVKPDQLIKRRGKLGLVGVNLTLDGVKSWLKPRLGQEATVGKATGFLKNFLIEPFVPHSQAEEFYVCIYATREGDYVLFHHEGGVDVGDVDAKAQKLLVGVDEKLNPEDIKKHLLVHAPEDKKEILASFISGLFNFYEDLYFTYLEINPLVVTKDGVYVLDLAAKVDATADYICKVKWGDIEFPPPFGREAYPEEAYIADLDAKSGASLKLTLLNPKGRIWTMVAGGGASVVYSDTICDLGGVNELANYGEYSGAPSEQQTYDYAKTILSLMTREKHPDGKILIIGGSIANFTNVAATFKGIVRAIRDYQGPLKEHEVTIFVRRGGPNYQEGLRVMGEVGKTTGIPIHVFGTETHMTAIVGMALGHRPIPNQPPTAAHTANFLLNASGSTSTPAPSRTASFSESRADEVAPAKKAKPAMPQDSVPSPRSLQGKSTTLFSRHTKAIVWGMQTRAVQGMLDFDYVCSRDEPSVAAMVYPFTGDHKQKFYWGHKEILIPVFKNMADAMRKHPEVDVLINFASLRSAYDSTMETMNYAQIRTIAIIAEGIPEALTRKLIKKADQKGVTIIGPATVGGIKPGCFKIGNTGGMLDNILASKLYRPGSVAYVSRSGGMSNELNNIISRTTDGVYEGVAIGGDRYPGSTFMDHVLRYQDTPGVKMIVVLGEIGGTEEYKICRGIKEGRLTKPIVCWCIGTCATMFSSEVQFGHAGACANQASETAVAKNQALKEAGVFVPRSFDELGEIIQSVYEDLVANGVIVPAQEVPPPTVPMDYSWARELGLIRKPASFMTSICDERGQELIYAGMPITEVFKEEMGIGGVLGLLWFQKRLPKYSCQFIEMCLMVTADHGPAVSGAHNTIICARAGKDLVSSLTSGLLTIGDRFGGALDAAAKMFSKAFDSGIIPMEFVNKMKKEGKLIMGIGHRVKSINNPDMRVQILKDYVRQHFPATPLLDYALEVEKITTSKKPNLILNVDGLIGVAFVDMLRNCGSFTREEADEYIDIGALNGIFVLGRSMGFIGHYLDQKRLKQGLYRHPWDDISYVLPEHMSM
Method in brief: (§1)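 ADP-Glo reagent then added for 45 min at room temperature, and ADP formed was read by luminescence. Dose-response run in duplicate over 0.03–30 µM in 3.3-fold serial dilutions.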

A549 [1] = assay: Antiproliferative activity against human A549 cells at 5 uM after 24 hrs by WST1 assay relative to control; format: functional; conditions: A549, 24 h
Method in brief: (§2)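 A549 cells seeded at 5 × 10⁴/well in Ham's F-12 with 10% FBS, with or without compound, cultured 24 h at 37 °C in 5% CO₂. Single-concentration screen at 5 µM; dose-escalation at 1, 5, 10 µM. WST-1 reagent added, 1 h incubation, absorbance at 450 nm. ACL shRNA/siRNA knockdown served as positive control.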

[2] = biological target: T2, ATP-citrate synthase (Homo sapiens) (UniProt P53396); assay: Inhibition of ATP citrate lyase (unknown origin) at 10 uM using sodium citrate as substrate after 60 mins by ADP-Glo luminescence assay relative to control; method in brief: as §1
T2 sequence (whole entry): T1 sequence (P53396 whole entry)

A549 [3] = assay: Antiproliferative activity against human A549 cells after 24 hrs by WST1 assay; format: functional, cell-based; method in brief: as §2
A549 [4] = assay: Inhibition of cancer stemness in human A549 cells under 3D culture condition assessed as induction of apoptosis in spheroid by Hoechst 33342/Sytox green staining-based confocal microscopic method; format: functional, cell-based
Method in brief: (§3)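 Cells seeded at 2000 per well onto 1.5% agarose-coated wells and grown 2 days at 37 °C, 5% CO₂ to form spheroids before treatment. Staining used Hoechst 33342 for all nuclei plus Sytox Green for dead cells, each at 1:10,000 final. Confocal imaging measured spheroid inner area and Sytox Green integrated density (IntDen), with IntDen/Area as the index.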

A549 [5] = assay: Inhibition of cancer stemness in human A549 cells under 3D culture condition assessed as reduction in spheroid size by Hoechst 33342/Sytox green staining-based confocal microscopic method; format: functional, cell-based; method in brief: as §3
A549 [6] = assay: Antiproliferative activity against human A549 cells at 10 uM after 24 hrs by WST1 assay relative to control; format: functional; conditions: A549, 24 h; method in brief: as §2
HMLE [7] = assay: Inhibition of cancer stemness in snail expressing HMLE cells under 3D culture condition assessed as reduction in spheroid size by Hoechst 33342/Sytox green staining-based confocal microscopic method; format: functional, cell-based; conditions: Homo sapiens; method in brief: as §3
HMLE [8] = assay: Inhibition of cancer stemness in snail expressing HMLE cells under 3D culture condition assessed as induction of apoptosis in spheroid by Hoechst 33342/Sytox green staining-based confocal microscopic method; format: functional, cell-based; conditions: Homo sapiens; method in brief: as §3
[9] = biological target: T2, ATP-citrate synthase (Homo sapiens); assay: Inhibition of ATP citrate lyase (unknown origin) at 3.3 uM using sodium citrate as substrate after 60 mins by ADP-Glo luminescence assay relative to control; method in brief: as §1
A549 [10] = assay: Inhibition of cancer stemness in human A549 cells under 3D culture condition assessed as reduction in spheroid size at 25 uM by Hoechst 33342/Sytox green staining-based confocal microscopic method; format: functional, cell-based; method in brief: as §3
HMLE [11] = assay: Inhibition of cancer stemness in snail expressing HMLE cells under 3D culture condition assessed as reduction in spheroid size at 25 uM by Hoechst 33342/Sytox green staining-based confocal microscopic method; format: functional, cell-based; conditions: Homo sapiens; method in brief: as §3
A549 [12] = assay: Inhibition of cancer stemness in human A549 cells under 3D culture condition assessed as induction of apoptosis in spheroid at 25 uM by Hoechst 33342/Sytox green staining-based confocal microscopic method; format: functional, cell-based; method in brief: as §3
HMLE [13] = assay: Inhibition of cancer stemness in snail expressing HMLE cells under 3D culture condition assessed as induction of apoptosis in spheroid at 25 uM by Hoechst 33342/Sytox green staining-based confocal microscopic method; format: functional, cell-based; conditions: Homo sapiens; method in brief: as §3

Row | Compound | IC50 (ATP-citrate synthase) [µM] | inhibition [2] [%] | also measured
1 | Cc1cc(O)c2c(c1)Cc1c(Cl)c(O)cc(O)c1C2=O | 3.8 | – | inhibition at 5 µM (A549 [1]): 40 to 80%
2 | Cc1ccc(-c2c(O)cc3c(c2O)C(=O)c2c(O)cc(C)cc2C3=O)cc1 | – | 0 | –
3 | Cc1cc(O)c2c(c1)C(=O)c1cc(O)c(Cl)c(O)c1C2=O | 12.6 | – | inhibition at 5 µM (A549 [1]): 40 to 80%
4 | Cc1cc(O)c2c(c1)C(=O)c1cc3c(c(O)c1C2=O)CN(c1ccccc1)CO3 | 25.8 | – | –
5 | Cc1cc(O)c2c(c1)C(=O)c1cc(O)c(-c3ccccc3)c(O)c1C2=O | – | 8 | –
6 | Cc1cc(O)c2c(c1)C(=O)c1cc(O)c(CN3CCCCC3)c(O)c1C2=O | – | 6 | –
7 | COc1cccc(-c2c(O)cc3c(c2O)C(=O)c2c(O)cc(C)cc2C3=O)c1 | 21.2 | – | –
8 | COc1ccc(-c2c(O)cc3c(c2O)C(=O)c2c(O)cc(C)cc2C3=O)cc1 | 18.8 | – | –
9 | Cc1cc(O)c2c(c1)C(=O)c1cc(O)c(CN3CCOCC3)c(O)c1C2=O | – | 10 | –
10 | Cc1cc(O)c2c(c1)C(=O)c1cc(O)c(CN(C)c3ccccc3)c(O)c1C2=O | – | 6 | –
11 | Cc1cc(O)c2c(c1)C(=O)c1cc(O)c(-c3ccncc3)c(O)c1C2=O | – | 0 | –
12 | Cc1cc(O)c2c(c1)C(=O)c1c(Cl)c(O)cc(O)c1C2=O | 9.6 | – | inhibition at 5 µM (A549 [1]): 40 to 80%
13 | COc1cc2c(c(OC)c1Cl)C(=O)c1c(OC)cc(C)cc1C2=O | – | 0 | –
14 | Cc1cc(O)c2c(c1)C(=O)c1cc(O)cc(O)c1C2=O | – | 0 | –
15 | Cc1cc(O)c2c(c1)C(=O)c1cc(O)c(-c3cnn(C)c3)c(O)c1C2=O | 13.3 | – | inhibition (A549 [3]): Dose-dependent effect; inhibition at 5 µM (A549 [1]): 40 to 80%
16 | COc1cc(OC)cc(-c2c(O)cc3c(c2O)C(=O)c2c(O)cc(C)cc2C3=O)c1 | – | 0 | –
17 | Cc1cc(O)c2c(c1)C(=O)c1cc3c(c(O)c1C2=O)CN(c1ccc2ocnc2c1)CO3 | 29.7 | – | –
18 | Cc1cc(O)c2c(c1)C(=O)c1cc(O)c(I)c(O)c1C2=O | 7.5 | – | –
19 | Cc1cc(O)c2c(c1)C(=O)c1c(c(O)c(-c3cccnc3)c(O)c1-c1cccnc1)C2=O | 23.5 | – | –
20 | Cc1cccc(-c2c(O)cc3c(c2O)C(=O)c2c(O)cc(C)cc2C3=O)c1 | 30 | – | –
21 | Cc1cc(O)c2c(c1)C(=O)c1c(Br)c(O)c(Br)c(O)c1C2=O | 2.9 | > 99 | inhibition (A549 [4]): Dose-dependent effect; inhibition (A549 [5]): Dose-dependent effect; inhibition (A549 [3]): Dose-dependent effect; inhibition at 10 µM (A549 [6]): 100%; inhibition (HMLE [7]): Dose-dependent effect; inhibition (HMLE [8]): Dose-dependent effect; inhibition at 5 µM (A549 [1]): 40 to 80%; inhibition [9]: > 99%
22 | Cc1cc(O)c2c(c1)Cc1cc(O)cc(O)c1C2=O | – | 0 | –
23 | Cc1cc(O)c2c(c1)C(=O)c1cc(O)c(-c3cccnc3)c(O)c1C2=O | 21.1 | – | –
24 | COc1ccc(-c2ccccc2)cc1NS(=O)(=O)c1cc(Cl)cc(Cl)c1O | – | – | inhibition (A549 [10]): Active; inhibition (HMLE [11]): Active; inhibition (A549 [12]): Active; inhibition (HMLE [13]): Active
